Most compounds without a hit are left out; they make up all but 5.1% or so of the library.
STAT3 act: STAT3 signaling activation. U3A cells, IL-6 STAT3-luciferase reporter, luminescence; 100% = signal with IL-6 EC80 alone. activation (% of control), % at 5.6 µM. 190,000 tested, 0.91% active;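 active = activation above the screen-wide mean of compound activation plus 3 SD, cut at about 130% in these data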;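 also: 0% = background luminescence of wells with medium and substrate only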
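System – human U3A cells carrying STAT3-luciferase construct · Probe or stimulus – Interleukin-6, 33 ng/mL · Schedule – compound 1 h, then IL-6 6 h at 37 °C · Signal – luminescence from STAT3-driven luciferase reporter · Evaluation – percent of IL-6-only median luminescence · Benchmarks – IL-6-only high control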
STAT1 inh: reduces IFN-gamma driven STAT1 reporter signal | NIH 3T3 STAT1-luciferase reporter, luminescence | inhibition, % at 5.5 µM | 200,000 tested, 0.35% active;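 active = inhibition above a set limit, the mean inhibition across all tested compounds plus 3 SD, cut at about 34% in these data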;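 also: 0% = IFN-gamma with DMSO and 100% = IFN-gamma with 300 µM nifuroxazide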
APP 5'UTR act: activates APP 5'UTR luciferase reporter; SH-SY5Y APP 5'UTR luciferase reporter, luminescence; zero percent = DMSO vehicle wells; activation, % at 2 µM; 190,000 tested, 1% active; AID 1276;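 active = activation above a set limit, based on mean plus 3 SD of controls, cut at about 140% in these data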
STAT1 act: activators of IFN-gamma induced STAT1 signaling | NIH 3T3 STAT1-luciferase reporter, luminescence; 100% = IFN-gamma alone, no compound | activation (% of control), % at 5.5 µM | 200,000 tested, 2.6% active | AID 932;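 active = activation above the screen-wide mean activation plus 3 SD, cut at about 130% in these data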;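 also: raw ratio to IFN-gamma control signal so 100% means no change and 0% no light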
STAT3 blocker: inhibitors of IL-6 induced STAT3 signaling; 190,000 tested, 0.89% active; inhibition, % at 5.5 µM; U3A cells, IL-6 STAT3-luciferase reporter, luminescence; host cell line lacks STAT1;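 active = inhibition above the mean inhibition across all screened compounds plus 3 SD, cut at about 44% in these data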;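 also: 0% = DMSO only wells and 100% = 100 µM nifuroxazide control wells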
NF-kB expr up: NF-kB expression increase, human neuronal cells | NF-kB reporter expression; active compounds read high | fold change at 12.5 µM | AID 1239 | 190,000 tested, 1.6% active; in the data active = fold change above about 3.3
* hit, by the source's call; . = not tested or not shown.

SMILES	STAT3 act	STAT1 inh	APP 5'UTR act	STAT1 act	STAT3 blocker	NF-kB expr up
COc1cc2c(cc1NC(=O)C1CCCO1)oc1ccccc12 (stereo not given)	166.3*	-51.0	161.7*	147.0*	-76.5	5.59*
Cc1cccc(NC(=S)N=Nc2c(O)n(CN3CCOCC3)c3ccccc23)c1C	117.3	-1.9	-22.3	101.7	-18.3	1.06
CC(c1cccs1)N(Cc1ccco1)C(=S)Nc1ccccc1Cl (stereo not given)	105.1	7.9	3.9	92.1	6.5	1.26
CCN(CC)C(=O)C1CCCN(c2ccc([N+](=O)[O-])cc2/C=N/NC(=O)c2cccc([N+](=O)[O-])c2)C1 (stereo not given)	99.7	0.2	3.8	99.8	1.9	0.87
O=C(Nc1cc2ccccc2oc1=O)c1ccccc1	25.4	76.3*	130.8	28.7	96.1*	2.29
COc1ccc(NC(=O)c2noc3c2CCC3)cc1	97.5	-41.8	142.7*	138.6*	9.7	3.96*
CCC(=O)Nc1cccc(C(=O)/C=C/c2ccccc2)c1	101.9	-8.5	24.2	107.8	3.7	8.75*
CC(/C=C/c1ccccc1)=N/NC(=O)c1cccc(Br)c1	100.6	-5.2	-18.0	103.8	6.3	0.96
O=C(NCc1ccccc1)C1(c2cccc(F)c2)CCCC1	102.7	-1.3	-8.1	99.9	4.8	1.62
Cc1c(/C=N/NC(=O)c2cc(=O)[nH]c(=O)[nH]2)c2ccccn2c1C(=O)c1ccccc1	97.4	8.0	0.1	92.7	8.8	0.94
COc1ccccc1Nc1ccc(C(=O)NCc2cccs2)cn1	86.4	-15.5	-1.6	112.7	18.2	2.24
Cc1cc(C)c2cc3c(N)c(C(=O)N4CCOCC4)sc3nc2c1	102.2	-51.0	85.8	143.5*	3.3	0.93
CCOCCCNC(=O)c1ccc2c(c1)OCO2	105.5	-2.3	14.1	102.1	-4.8	1.71
Cc1ccc(-c2nnc(-c3cccs3)o2)cc1	76.9	-28.2	140.5*	127.1	28.8	5.48*
CCc1ccc(/C=C(\Cl)c2nc3cc(Cl)ccc3c(=O)[nH]2)cc1	100.9	6.0	-4.9	94.7	-0.2	1.2
Cc1ccc2nc(C(=O)O)c(C(=O)O)nc2c1	101.8	-1.0	1.6	101.0	-1.9	0.94
CCCNC(=O)COC(=O)c1cc2c(=O)n3ccccc3nc2s1	105.2	-7.3	17.9	106.3	-5.0	1.24
Cc1[nH]nc(N)c1N=Nc1ccc(Br)cc1	93.6	-12.1	20.8	108.2	12.3	1.12
S=C(NCCc1ccccc1)Nc1ccccn1	109.8	-37.1	26.5	132.8*	-7.2	1.63
CCCC(=O)Nc1ccc(-c2cnc(-c3ccc(NC(=O)CCC)cc3)nc2)cc1	101.1	-7.4	-0.6	106.8	-1.8	0.89
Cc1nc(N2CCN(S(=O)(=O)c3ccccc3C#N)CC2)c2c(-c3cccs3)csc2n1	113.0	1.7	-0.5	98.5	-16.6	1.07
CCOC(=O)C1(Cc2ccccc2Cl)CCN(C(=O)c2cnccn2)CC1	110.2	-56.7	41.8	149.4*	-7.1	2.72
Cc1ccc2[nH]c3c(=O)n4c(nc3c2c1)SCC4	82.3	12.0	1.7	88.4	23.5	1.17
COc1cc(/C=N/OCC(=O)Nc2cc(C)on2)ccc1OCc1ccccc1	98.4	7.2	8.3	93.6	1.8	1.43
O=C(C1=C[C@@H](c2ccccc2)C[C@@H](OCc2ccc(CO)cc2)O1)N1CCCCCCC1	.	-2.4	3.4	103.7	.	0.99
SMILES	STAT3 act	STAT1 inh	APP 5'UTR act	STAT1 act	STAT3 blocker	NF-kB expr up
CCC(C)c1ccc(NC(=O)c2cccs2)cc1 (stereo not given)	73.0	-32.8	149.6*	129.9*	36.2	10.6*
CCOC(=O)C1CCN(CC(=O)N(CC(C)C)c2c(N)n(CC(C)C)c(=O)[nH]c2=O)CC1	105.6	0.2	-1.3	100.0	2.2	1.18
CCOC(=O)c1sc(NC(=O)C2CC2)cc1C	86.5	4.5	15.2	95.9	24.2	1.04
Cc1cc(NC(=O)CSc2nc(=O)cc(N)n2-c2ccc(Cl)cc2)no1	101.9	7.0	-2.0	91.8	3.6	1.04
N/C(=N\OC(=O)c1ccc2c(c1)OCO2)c1cccnc1	91.3	12.4	118.5	86.9	12.4	3.55*
COc1ccc(OCC(=O)N/N=C2\CCc3ccccc32)cc1	100.9	-7.6	3.9	102.5	0.1	1.26
COc1ccccc1OCCN1CSC(=S)N(C)C1	100.5	-7.5	-4.9	106.8	3.2	6.58*
CN(C)c1ccc(C(=O)NC2(N3CCC3=O)CCCC2)cc1	109.0	3.3	13.5	95.2	-8.1	1.02
CCN(CC)S(=O)(=O)c1ccc2c(c1)nc(CCC(=O)Nc1ccc3c(c1)OCO3)n2CC	85.4	-2.5	12.3	102.3	23.7	1.02
COc1ccccc1C(=O)Oc1cc(C)[nH]c(=O)c1[N+](=O)[O-]	98.0	-3.7	-2.9	102.4	4.0	0.95
CC(=O)Nc1ccc(S(=O)(=O)Oc2cccc(N3C(=O)C4CC=CCC4C3=O)c2)cc1 (stereo not given)	91.9	8.0	-17.6	92.6	10.0	0.63
CCOc1ccc2oc(=O)cc(C)c2c1	94.5	-35.6	-8.3	132.8*	12.9	1.46
Cn1c(-c2ccccc2)c(/C=N/NC(=O)c2cccnc2)c2ccccc21	131.4	-35.5	4.2	131.1*	-34.3	1.24
COc1ccc(-c2cc(C(=O)Nc3nc4c(C)cccc4s3)c3ccccc3n2)cc1OC	133.6*	8.6	-0.2	92.1	-41.8	0.91
CCOc1ccc(/C=C/C(=O)c2ccccc2)cc1OC	119.1	-21.7	144.5*	119.3	-26.0	0.96
COc1cccc(Cn2c(C3CC3)nc3ccc(NC(=O)c4ccco4)cc3c2=O)c1	82.8	-12.2	30.6	111.1	21.9	0.79
CC1CCCCN1C(=O)C1CC(c2ccc(F)cc2)=NO1 (stereo not given)	102.1	-39.5	43.4	136.2*	0.2	1.72
CC1CCc2c(sc3ncn(CCO)c(=O)c23)C1 (stereo not given)	116.9	-42.2	87.9	137.5*	-18.9	2.09
CCOc1ccc(OCc2ccc(C(=O)N3CCOCC3)cc2)cc1	99.4	-10.7	19.6	101.2	3.9	1.24
Cc1ccc(N=Nc2c(O)n(CN3CCOCC3)c3ccccc23)cc1	137.1*	-69.9	166.7*	162.9*	-38.8	2.89
CCOC(=O)Nc1nc2ccccc2s1	87.1	-29.1	55.9	126.8	21.7	3.47*
Cc1cc(C(=O)NCCc2ccccc2)ccc1[N+](=O)[O-]	106.2	-38.2	85.3	134.3*	-1.6	2.17
CC1(C)Cc2nc(NC3CCCCC3)c(C#N)cc2CO1	109.7	9.6	-5.7	90.7	-7.6	1.03
c1ccc(-c2noc(CC3CCCCC3)n2)cc1	97.6	-40.2	59.0	135.6*	9.6	1.64

Assay outcomes deposited in PubChem by several laboratories.
